{"source": "ChEMBL document CHEMBL5705888", "about": "“Substrate specificity and inhibitors of LRRK2, a protein kinase mutated in Parkinson's disease” (Biochem J, 2009)", "key": {"[1]": {"biological_target": "Casein kinase 2 (Homo sapiens) (UniProt P67870+P68400+P19784+Q8NEV1)", "assay": "Inhibition of CK2 (unknown origin) at 10 uM incubated for 30 mins in presence of [gamma-33P]ATP by multidrop micro reagent based assay relative to control; values are per cent of control"}, "[2]": {"biological_target": "RAC-beta serine/threonine-protein kinase (Homo sapiens) (UniProt P31751)", "sequence (P31751 whole entry)": "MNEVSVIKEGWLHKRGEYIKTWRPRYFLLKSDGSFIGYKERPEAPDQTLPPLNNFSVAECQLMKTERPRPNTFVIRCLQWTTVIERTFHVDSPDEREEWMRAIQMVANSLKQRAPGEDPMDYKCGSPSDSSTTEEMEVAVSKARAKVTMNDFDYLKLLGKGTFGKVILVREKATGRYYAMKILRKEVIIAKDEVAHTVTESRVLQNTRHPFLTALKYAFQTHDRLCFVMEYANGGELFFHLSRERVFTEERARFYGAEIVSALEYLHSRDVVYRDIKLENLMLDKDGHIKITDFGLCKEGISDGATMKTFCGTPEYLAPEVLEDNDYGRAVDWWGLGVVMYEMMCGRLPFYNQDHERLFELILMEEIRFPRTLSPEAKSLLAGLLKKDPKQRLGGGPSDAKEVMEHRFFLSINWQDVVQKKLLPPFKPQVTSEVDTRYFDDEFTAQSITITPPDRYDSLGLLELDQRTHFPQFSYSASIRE", "assay": "Inhibition of PKBbeta (unknown origin) at 10 uM incubated for 30 mins in presence of [gamma-33P]ATP by multidrop micro reagent based assay relative to control; values are per cent of control"}, "[3]": {"biological_target": "Serine/threonine-protein kinase 26 (Homo sapiens) (UniProt Q9P289)", "sequence (Q9P289 2-416 limits assumed)": "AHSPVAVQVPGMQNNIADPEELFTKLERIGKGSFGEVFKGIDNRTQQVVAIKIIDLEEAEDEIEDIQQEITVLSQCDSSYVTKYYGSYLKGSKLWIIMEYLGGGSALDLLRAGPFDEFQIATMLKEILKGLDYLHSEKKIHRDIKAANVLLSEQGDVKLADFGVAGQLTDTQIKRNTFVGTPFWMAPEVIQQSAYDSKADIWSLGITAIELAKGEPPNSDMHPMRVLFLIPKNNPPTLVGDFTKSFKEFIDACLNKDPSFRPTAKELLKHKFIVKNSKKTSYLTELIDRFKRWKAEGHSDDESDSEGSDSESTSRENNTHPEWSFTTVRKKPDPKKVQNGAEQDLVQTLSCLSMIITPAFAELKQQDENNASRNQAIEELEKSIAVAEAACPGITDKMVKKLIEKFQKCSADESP", "assay": "Inhibition of MST4 (unknown origin) at 10 uM incubated for 30 mins in presence of [gamma-33P]ATP by multidrop micro reagent based assay relative to control", "outline": "(§1)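 Single-concentration screen across a panel of 85 protein kinases. Activity is expressed as a percentage of control incubations run without inhibitor.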"}, "[4]": {"biological_target": "MAP kinase-interacting serine/threonine-protein kinase 1 (Homo sapiens) (UniProt Q9BUB5)", "sequence (Q9BUB5 whole entry, looked up)": "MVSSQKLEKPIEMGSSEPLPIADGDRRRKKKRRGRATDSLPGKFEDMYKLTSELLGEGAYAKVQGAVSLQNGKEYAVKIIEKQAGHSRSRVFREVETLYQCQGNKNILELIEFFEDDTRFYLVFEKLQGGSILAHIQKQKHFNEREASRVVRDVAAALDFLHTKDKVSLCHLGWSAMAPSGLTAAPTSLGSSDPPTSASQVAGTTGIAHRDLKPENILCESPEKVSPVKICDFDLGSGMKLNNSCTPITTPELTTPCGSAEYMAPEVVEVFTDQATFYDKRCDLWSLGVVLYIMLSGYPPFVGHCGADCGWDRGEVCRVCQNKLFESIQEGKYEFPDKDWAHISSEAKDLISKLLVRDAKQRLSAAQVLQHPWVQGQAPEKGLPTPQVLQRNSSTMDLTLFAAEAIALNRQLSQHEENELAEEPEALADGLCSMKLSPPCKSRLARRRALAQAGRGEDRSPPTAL", "assay": "Inhibition of MNK1 (unknown origin) at 10 uM incubated for 30 mins in presence of [gamma-33P]ATP by multidrop micro reagent based assay relative to control", "outline": "as §1"}, "[5]": {"biological_target": "Dual specificity tyrosine-phosphorylation-regulated kinase 1A (Homo sapiens) (UniProt Q13627)", "assay": "Inhibition of DYRK1A (unknown origin) at 10 uM incubated for 30 mins in presence of [gamma-33P]ATP by multidrop micro reagent based assay relative to control; values are per cent of control"}, "[6]": {"biological_target": "Ribosomal protein S6 kinase beta-1 (Homo sapiens) (UniProt P23443)", "sequence (P23443 whole entry, looked up)": "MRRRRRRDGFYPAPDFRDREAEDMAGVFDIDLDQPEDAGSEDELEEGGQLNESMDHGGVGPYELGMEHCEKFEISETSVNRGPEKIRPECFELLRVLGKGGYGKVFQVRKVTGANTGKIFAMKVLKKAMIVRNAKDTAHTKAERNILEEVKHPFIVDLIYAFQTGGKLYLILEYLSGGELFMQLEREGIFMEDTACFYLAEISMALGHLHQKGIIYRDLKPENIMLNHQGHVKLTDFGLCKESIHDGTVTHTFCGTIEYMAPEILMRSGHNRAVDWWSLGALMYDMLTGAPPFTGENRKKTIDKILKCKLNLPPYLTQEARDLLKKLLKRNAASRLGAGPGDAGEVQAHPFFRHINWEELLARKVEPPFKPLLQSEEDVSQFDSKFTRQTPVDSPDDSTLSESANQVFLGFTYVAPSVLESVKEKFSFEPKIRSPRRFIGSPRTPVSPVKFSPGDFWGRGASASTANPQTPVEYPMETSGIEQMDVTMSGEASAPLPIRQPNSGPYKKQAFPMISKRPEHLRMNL", "assay": "Residual activity of S6K1 (unknown origin) at 10 uM incubated for 30 mins in presence of [gamma-33P]ATP by multidrop micro reagent based assay relative to control"}, "[7]": {"biological_target": "Insulin receptor (Homo sapiens) (UniProt P06213)", "assay": "Inhibition of His-tagged IR (unknown origin) at 10 uM incubated for 30 mins in presence of [gamma-33P]ATP by multidrop micro reagent based assay relative to control"}, "[8]": {"biological_target": "Homeodomain-interacting protein kinase 2 (Homo sapiens) (UniProt Q9H2X6)", "assay": "Inhibition of HIPK2 (unknown origin) at 1 uM incubated for 30 mins in presence of [gamma-33P]ATP by multidrop micro reagent based assay relative to control; values are per cent of control"}, "[9]": {"biological_target": "T1, Mitogen-activated protein kinase 15 (Homo sapiens) (UniProt Q8TD08)", "T1 sequence (whole entry)": "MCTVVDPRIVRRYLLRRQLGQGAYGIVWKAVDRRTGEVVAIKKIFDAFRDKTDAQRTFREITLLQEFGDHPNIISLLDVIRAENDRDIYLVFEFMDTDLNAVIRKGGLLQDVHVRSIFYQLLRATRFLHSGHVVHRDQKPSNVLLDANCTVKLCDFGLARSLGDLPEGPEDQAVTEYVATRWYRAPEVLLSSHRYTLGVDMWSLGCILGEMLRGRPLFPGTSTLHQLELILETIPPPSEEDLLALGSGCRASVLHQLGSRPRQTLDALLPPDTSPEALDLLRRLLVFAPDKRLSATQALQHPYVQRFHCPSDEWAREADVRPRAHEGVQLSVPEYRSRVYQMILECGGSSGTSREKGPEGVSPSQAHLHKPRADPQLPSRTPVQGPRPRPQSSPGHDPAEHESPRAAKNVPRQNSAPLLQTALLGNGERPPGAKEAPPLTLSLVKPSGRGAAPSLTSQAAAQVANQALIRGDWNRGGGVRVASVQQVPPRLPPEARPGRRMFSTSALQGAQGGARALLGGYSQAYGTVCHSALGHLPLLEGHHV", "assay": "Inhibition of ERK8 (unknown origin) at 10 uM incubated for 30 mins in presence of [gamma-33P]ATP by multidrop micro reagent based assay relative to control"}, "Homo sapiens": {"species": "Homo sapiens", "assay": "Inhibition of CDK2/cyclin A (unknown origin) at 10 uM incubated for 30 mins in presence of [gamma-33P]ATP by multidrop micro reagent based assay relative to control"}, "[10]": {"biological_target": "Leucine-rich repeat serine/threonine-protein kinase 2 (Homo sapiens, UniProt Q5S007, G2019S)", "sequence (Q5S007 whole entry G2019S, the tested form may be a part)": "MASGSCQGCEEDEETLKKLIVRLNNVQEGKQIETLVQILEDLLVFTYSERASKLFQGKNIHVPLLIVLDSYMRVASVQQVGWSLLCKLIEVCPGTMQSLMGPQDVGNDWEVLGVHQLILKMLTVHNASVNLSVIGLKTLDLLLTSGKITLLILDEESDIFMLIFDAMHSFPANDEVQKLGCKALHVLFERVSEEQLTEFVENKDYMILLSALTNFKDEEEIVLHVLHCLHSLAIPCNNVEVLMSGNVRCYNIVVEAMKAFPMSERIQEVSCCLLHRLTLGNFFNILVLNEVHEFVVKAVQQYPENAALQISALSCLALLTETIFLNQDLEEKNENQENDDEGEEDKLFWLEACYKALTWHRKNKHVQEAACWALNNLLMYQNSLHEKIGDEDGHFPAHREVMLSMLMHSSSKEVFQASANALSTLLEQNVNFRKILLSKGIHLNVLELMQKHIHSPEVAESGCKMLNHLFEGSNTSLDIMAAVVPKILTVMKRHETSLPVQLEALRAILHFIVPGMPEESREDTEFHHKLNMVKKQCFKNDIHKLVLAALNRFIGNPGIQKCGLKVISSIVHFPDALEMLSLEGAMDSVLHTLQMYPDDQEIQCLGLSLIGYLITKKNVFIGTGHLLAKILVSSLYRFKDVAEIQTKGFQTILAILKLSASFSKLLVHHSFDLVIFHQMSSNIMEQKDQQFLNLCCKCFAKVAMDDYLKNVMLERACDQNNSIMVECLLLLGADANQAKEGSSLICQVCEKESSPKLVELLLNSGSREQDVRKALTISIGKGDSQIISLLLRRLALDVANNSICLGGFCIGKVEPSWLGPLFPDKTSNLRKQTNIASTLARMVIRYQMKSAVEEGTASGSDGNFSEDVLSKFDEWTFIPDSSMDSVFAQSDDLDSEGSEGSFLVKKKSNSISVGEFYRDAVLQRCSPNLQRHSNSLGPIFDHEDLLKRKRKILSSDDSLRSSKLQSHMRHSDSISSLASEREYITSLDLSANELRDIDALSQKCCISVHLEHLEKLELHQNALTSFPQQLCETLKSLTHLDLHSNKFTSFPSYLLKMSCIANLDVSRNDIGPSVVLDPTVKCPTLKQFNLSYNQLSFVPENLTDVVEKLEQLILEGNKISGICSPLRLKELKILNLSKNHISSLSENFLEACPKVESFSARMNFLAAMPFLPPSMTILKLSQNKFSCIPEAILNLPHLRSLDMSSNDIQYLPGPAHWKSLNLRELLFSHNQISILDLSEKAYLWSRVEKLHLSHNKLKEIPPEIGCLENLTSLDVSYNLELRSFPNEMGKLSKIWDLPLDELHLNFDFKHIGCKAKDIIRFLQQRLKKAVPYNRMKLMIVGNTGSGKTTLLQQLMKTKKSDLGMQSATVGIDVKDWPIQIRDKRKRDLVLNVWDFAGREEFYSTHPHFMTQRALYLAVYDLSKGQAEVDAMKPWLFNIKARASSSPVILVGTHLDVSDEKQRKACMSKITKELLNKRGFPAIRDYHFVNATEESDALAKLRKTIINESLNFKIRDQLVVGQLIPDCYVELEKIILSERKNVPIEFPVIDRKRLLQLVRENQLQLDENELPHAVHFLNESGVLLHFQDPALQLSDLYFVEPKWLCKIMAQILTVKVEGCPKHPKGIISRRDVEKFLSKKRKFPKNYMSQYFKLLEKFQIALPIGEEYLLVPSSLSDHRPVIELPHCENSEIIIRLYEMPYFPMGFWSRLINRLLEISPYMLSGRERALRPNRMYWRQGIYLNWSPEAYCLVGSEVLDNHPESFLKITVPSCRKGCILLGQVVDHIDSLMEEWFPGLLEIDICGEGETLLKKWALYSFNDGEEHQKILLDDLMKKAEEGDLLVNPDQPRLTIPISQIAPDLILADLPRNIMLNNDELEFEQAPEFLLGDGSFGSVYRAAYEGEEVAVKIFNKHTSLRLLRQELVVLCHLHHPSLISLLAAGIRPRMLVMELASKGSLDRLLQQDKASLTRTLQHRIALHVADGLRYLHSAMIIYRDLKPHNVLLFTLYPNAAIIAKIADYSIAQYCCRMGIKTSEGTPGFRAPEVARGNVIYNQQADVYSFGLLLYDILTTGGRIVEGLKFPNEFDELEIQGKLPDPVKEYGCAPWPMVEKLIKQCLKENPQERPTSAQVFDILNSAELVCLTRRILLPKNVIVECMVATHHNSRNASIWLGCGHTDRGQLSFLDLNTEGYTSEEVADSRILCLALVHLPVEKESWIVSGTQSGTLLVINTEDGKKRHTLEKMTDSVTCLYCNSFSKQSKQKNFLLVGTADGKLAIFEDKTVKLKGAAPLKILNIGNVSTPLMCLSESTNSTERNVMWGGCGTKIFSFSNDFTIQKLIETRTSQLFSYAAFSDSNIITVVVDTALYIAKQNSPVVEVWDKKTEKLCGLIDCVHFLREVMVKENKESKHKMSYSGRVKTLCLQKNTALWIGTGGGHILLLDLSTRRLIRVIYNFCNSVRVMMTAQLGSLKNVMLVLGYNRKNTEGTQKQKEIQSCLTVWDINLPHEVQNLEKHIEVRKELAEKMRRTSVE", "assay": "Inhibition of GST-tagged LRRK2 G2019S mutant (1326 to 2527 residues) (unknown origin) in presence of ATP"}}}
{"smiles": "C[C@@H](N)[C@H]1CC[C@H](C(=O)Nc2ccncc2)CC1", "values": [{"measurement": "residual activity", "setting": "[1]", "result": 85, "unit": "%"}, {"measurement": "residual activity", "setting": "[2]", "result": 105, "unit": "%"}, {"measurement": "inhibition", "setting": "[3]", "result": 67, "unit": "%"}, {"measurement": "inhibition", "setting": "[4]", "result": 20, "unit": "%"}, {"measurement": "residual activity", "setting": "[5]", "result": 96, "unit": "%"}, {"measurement": "residual activity", "setting": "[6]", "result": 70, "unit": "%"}, {"measurement": "inhibition", "setting": "[7]", "result": 113, "unit": "%"}]}
{"smiles": "CC1=C(C(=O)Nc2cc3cn[nH]c3cc2F)C(c2ccc(C(F)(F)F)cc2)CC(=O)N1", "note": "(stereo unspecified)", "values": [{"measurement": "residual activity", "setting": "[8]", "result": 104, "unit": "%"}]}
{"smiles": "O=S(=O)(c1cccc2cnccc12)N1CCCNCC1", "note": "[FASUDIL]", "values": [{"measurement": "inhibition", "setting": "[9]", "result": 68, "unit": "%"}, {"measurement": "inhibition", "setting": "Homo sapiens", "result": 82, "unit": "%"}]}
{"smiles": "Cc1cncc2cccc(S(=O)(=O)N3CCCNC[C@@H]3C)c12", "values": [{"measurement": "IC50", "setting": "[10]", "result": 104, "unit": "nM"}]}
